Reference: ChEMBL document CHEMBL1932971, “Synthesis of uriedo and thiouriedo derivatives of peptide conjugated heterocycles - A new class of promising antimicrobials” (2012)
Numbered stars: 1 amine (or outer) side, 2 acyl side, 3 side chain; on linkers, the order of the positions; unused ones are H or OH. Peptide text beside a SMILES is read from it. * marks the point of attachment. Piperazinyl(4-(2,3-Cl2Ph)) = Clc1cccc(N2CCN(*)CC2)c1Cl; Thiocarbamoyl(N-4-ClPh) = S=C(Nc1ccc(Cl)cc1)*; Thiocarbamoyl(4-MeOPh) = COc1ccc(NC(=S)*)cc1; NH(4-MeO-phenyl) = COc1ccc(N*)cc1; NH(4-Cl-phenyl) = Clc1ccc(N*)cc1; X1 = Fc1ccc2c(C3CCN(*)CC3)noc2c1; CO = O=C([*:1])[*:2]

How the values were obtained:
Type in all cases: functional
Settings in all cases: read-out: DIZ
Escherichia coli = assay: Antibacterial activity against Escherichia coli at 30 ug/ml after 24 hrs by agar well diffusion method
How it was run: (§1)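 Agar well diffusion. Inocula were grown in nutrient broth at 37 °C for 24 h, then subcultured in nutrient broth at room temperature. Compounds were made as a 1 mg/mL DMSO stock and diluted to 30 µg/mL final. Nutrient agar plates were spread-inoculated and 6 mm wells each got 0.1 mL. Controls were amoxicillin (reference) and DMSO (negative). Incubation was 24 h at 37 °C. Inhibition zone was measured in mm as the mean of three determinations.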

Xanthomonas oryzae = assay: Antibacterial activity against Xanthomonas oryzae at 30 ug/ml after 24 hrs by agar well diffusion method
Klebsiella pneumoniae = assay: Antibacterial activity against Klebsiella pneumoniae at 30 ug/ml after 24 hrs by agar well diffusion method; how it was run: as §1
Staphylococcus aureus = assay: Antibacterial activity against coagulase-positive Staphylococcus aureus at 30 ug/ml after 24 hrs by agar well diffusion method; how it was run: as §1
Aspergillus niger = assay: Antifungal activity against Aspergillus niger at 30 ug/ml after 72 hrs by agar well diffusion method
How it was run: (§2)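 Fungal well diffusion. Inocula were subcultured in nutrient broth for one day, then spread on solidified medium. Compounds were made as a 1 mg/mL DMSO stock and diluted to 30 µg/mL final. Each 6 mm well got 0.1 mL. Controls were bavistin (reference) and DMSO (negative). Plates stood for 3 days at room temperature. Inhibition zone was measured in mm as the mean of three determinations.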

Aspergillus flavus = assay: Antifungal activity against Aspergillus flavus at 30 ug/ml after 72 hrs by agar well diffusion method; how it was run: as §2
Fusarium oxysporum = assay: Antifungal activity against Fusarium oxysporum at 30 ug/ml after 72 hrs by agar well diffusion method; how it was run: as §2

SMILES	zone of inhibition at 30 µg/mL (Escherichia coli) [mm]	zone of inhibition at 30 µg/mL (Xanthomonas oryzae) [mm]	zone of inhibition at 30 µg/mL (Klebsiella pneumoniae) [mm]	zone of inhibition at 30 µg/mL (Staphylococcus aureus) [mm]	zone of inhibition at 30 µg/mL (Aspergillus niger) [mm]	zone of inhibition at 30 µg/mL (Aspergillus flavus) [mm]	zone of inhibition at 30 µg/mL (Fusarium oxysporum) [mm]
O=C(Nc1ccccc1F)N[C@@H](Cc1c[nH]c2ccccc12)C(=O)N1CCC(c2noc3cc(F)ccc23)CC1	11	11	8	8	12	9	8
O=C([C@H](Cc1c[nH]c2ccccc12)NC(=S)Nc1ccccc1F)N1CCC(c2noc3cc(F)ccc23)CC1	13	12	9	9	13	10	7
O=C(Nc1ccccc1F)N[C@@H](Cc1c[nH]c2ccccc12)C(=O)N1CCN(c2cccc(Cl)c2Cl)CC1	9	9	10	11	10	11	7
O=C([C@H](Cc1c[nH]c2ccccc12)NC(=S)Nc1ccccc1F)N1CCN(c2cccc(Cl)c2Cl)CC1	10	10	11	12	11	12	6
O=C(CNC(=O)Nc1ccc(Cl)cc1)NCC(=O)N[C@@H](Cc1ccccc1)C(=O)N1CCC[C@H]1C(=O)N1CCC(c2noc3cc(F)ccc23)CC1 ({NH(4-Cl-phenyl)-CO}-GGFP-X1)	28	25	23	21	31	26	28
O=C(CNC(=O)Nc1ccc(Cl)cc1)NCC(=O)N[C@@H](Cc1ccccc1)C(=O)N1CCC[C@H]1C(=O)N1CCN(c2cccc(Cl)c2Cl)CC1 ({NH(4-Cl-phenyl)-CO}-GGFP-{Piperazinyl(4-(2,3-Cl2Ph))})	27	24	22	20	30	25	27
CC[C@H](C)[C@H](NC(=O)CNC(=O)CNC(=O)Nc1ccc(Cl)cc1)C(=O)N1CCC[C@H]1C(=O)N1CCC(c2noc3cc(F)ccc23)CC1 ({NH(4-Cl-phenyl)-CO}-GGIP-X1)	26	22	18	19	27	24	26
COc1ccc(NC(=O)NCC(=O)N[C@@H](Cc2ccccc2)C(=O)NCC(=O)N[C@@H](Cc2ccccc2)C(=O)N2CCC[C@H]2C(=O)N2CCC(c3noc4cc(F)ccc34)CC2)cc1 ({NH(4-MeO-phenyl)-CO}-GFGFP-X1)	30	30	30	28	35	29	32
COc1ccc(NC(=O)NCC(=O)NCC(=O)N[C@@H](Cc2ccccc2)C(=O)N2CCC[C@H]2C(=O)N2CCC(c3noc4cc(F)ccc34)CC2)cc1 ({NH(4-MeO-phenyl)-CO}-GGFP-X1)	26	24	19	17	27	20	23
COc1ccc(NC(=O)NCC(=O)NCC(=O)N[C@@H](Cc2ccccc2)C(=O)N2CCC[C@H]2C(=O)N2CCN(c3cccc(Cl)c3Cl)CC2)cc1 ({NH(4-MeO-phenyl)-CO}-GGFP-{Piperazinyl(4-(2,3-Cl2Ph))})	25	23	18	16	26	19	22
CC[C@H](C)[C@H](NC(=O)CNC(=O)CNC(=O)Nc1ccc(OC)cc1)C(=O)N1CCC[C@H]1C(=O)N1CCC(c2noc3cc(F)ccc23)CC1 ({NH(4-MeO-phenyl)-CO}-GGIP-X1)	22	17	16	14	23	19	21
COc1ccc(NC(=O)NCC(=O)N[C@H](C(=O)NCC(=O)N[C@H](C(=O)N2CCC[C@H]2C(=O)N2CCC(c3noc4cc(F)ccc34)CC2)C(C)C)C(C)C)cc1 ({NH(4-MeO-phenyl)-CO}-GVGVP-X1)	26	33	27	23	30	27	27
COc1ccc(NC(=S)NCC(=O)N[C@@H](Cc2ccccc2)C(=O)NCC(=O)N[C@@H](Cc2ccccc2)C(=O)N2CCC[C@H]2C(=O)N2CCC(c3noc4cc(F)ccc34)CC2)cc1 ({Thiocarbamoyl(4-MeOPh)}-GFGFP-X1)	31	31	31	29	36	30	33
COc1ccc(NC(=S)NCC(=O)N[C@@H](Cc2ccccc2)C(=O)NCC(=O)N[C@@H](Cc2ccccc2)C(=O)N2CCC[C@H]2C(=O)N2CCN(c3cccc(Cl)c3Cl)CC2)cc1 ({Thiocarbamoyl(4-MeOPh)}-GFGFP-{Piperazinyl(4-(2,3-Cl2Ph))})	29	28	29	26	32	28	29
COc1ccc(NC(=S)NCC(=O)NCC(=O)N[C@@H](Cc2ccccc2)C(=O)N2CCC[C@H]2C(=O)N2CCC(c3noc4cc(F)ccc34)CC2)cc1 ({Thiocarbamoyl(4-MeOPh)}-GGFP-X1)	24	22	21	19	28	23	25
COc1ccc(NC(=S)NCC(=O)NCC(=O)N[C@@H](Cc2ccccc2)C(=O)N2CCC[C@H]2C(=O)N2CCN(c3cccc(Cl)c3Cl)CC2)cc1 ({Thiocarbamoyl(4-MeOPh)}-GGFP-{Piperazinyl(4-(2,3-Cl2Ph))})	23	21	20	18	29	22	24
CC[C@H](C)[C@H](NC(=O)CNC(=O)CNC(=S)Nc1ccc(OC)cc1)C(=O)N1CCC[C@H]1C(=O)N1CCC(c2noc3cc(F)ccc23)CC1 ({Thiocarbamoyl(4-MeOPh)}-GGIP-X1)	24	20	14	16	26	22	24
CC[C@H](C)[C@H](NC(=O)CNC(=O)CNC(=S)Nc1ccc(OC)cc1)C(=O)N1CCC[C@H]1C(=O)N1CCN(c2cccc(Cl)c2Cl)CC1 ({Thiocarbamoyl(4-MeOPh)}-GGIP-{Piperazinyl(4-(2,3-Cl2Ph))})	23	19	13	18	25	21	23
COc1ccc(NC(=S)NCC(=O)N[C@H](C(=O)NCC(=O)N[C@H](C(=O)N2CCC[C@H]2C(=O)N2CCC(c3noc4cc(F)ccc34)CC2)C(C)C)C(C)C)cc1 ({Thiocarbamoyl(4-MeOPh)}-GVGVP-X1)	28	28	26	24	31	26	26
COc1ccc(NC(=S)NCC(=O)N[C@H](C(=O)NCC(=O)N[C@H](C(=O)N2CCC[C@H]2C(=O)N2CCN(c3cccc(Cl)c3Cl)CC2)C(C)C)C(C)C)cc1 ({Thiocarbamoyl(4-MeOPh)}-GVGVP-{Piperazinyl(4-(2,3-Cl2Ph))})	27	26	22	22	29	23	24
O=C(CNC(=S)Nc1ccc(Cl)cc1)NCC(=O)N[C@@H](Cc1ccccc1)C(=O)N1CCC[C@H]1C(=O)N1CCC(c2noc3cc(F)ccc23)CC1 ({Thiocarbamoyl(N-4-ClPh)}-GGFP-X1)	30	27	26	24	33	29	31
